Lmaj promast: Leishmania major promastigote growth inhibition; Leishmania major promastigotes, resazurin fluorescence viability; inhibition, % at 10 µM; 9% of 200,000 active; AID 1063;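 also: promastigotes grown with compound for 44 hours at 28 °C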
Rad51 HR inh: Rad51 (human) homologous recombination inhibition; Q06609; 0.085% of 200,000 active; hRad51 DNA strand exchange, fluorescence dequenching; inhibition, % at 10 µM; AID 1385;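 active = inhibition above 40% at the single screening dose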
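Material: Human Rad51 nucleoprotein filaments preassembled on unlabelled ssDNA | Also added: Labelled 47-mer dsDNA for strand exchange | Dosing: Single dose, 10 µM final compound | Schedule: 30-min compound preincubation and 15-min exchange, both room temperature | Technique: Fluorescence dequenching at 485/520 nm | Measure: Percent inhibition relative to plate controls and blanks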
Wee1 degr inh: human Wee1 degradation inhibition, primary screen; 1.2% of 220,000 active; HeLa Luc-Wee1K328M stability, luciferase luminescence; 100% = proteasome inhibitor MG132 effect; P30291; reporter increase, % at 5 µM; AID 1321;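 active = activation above the mean of all tested compounds plus 3 SD, set per screening run, cut at about 8.8% in these data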;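 also: cells exposed to compound for 20 h before luminescence read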
Arbovirus anti: antivirals against arbovirus infection; 0.37% of 200,000 active; inhibition, % at 10 µM; arbovirus infection cell-based antiviral screen; in the data active = inhibition above about 30%
CHOP inh: inhibitors of CHOP induction in ER stress response. CHO-K1 CHOP-promoter luciferase, tunicamycin-induced, 15-18 h. inhibition, % at 10 µM. 3.8% of 220,000 active;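 active = compounds that reduced the stress-induced luciferase reporter signal by more than about 70% of percent inhibition, limit read from the data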
PKD1 inh: inhibitors of human PKD1 kinase | PKD1 kinase fluorescence polarization assay | inhibition, % (test concentration not listed) | 0.056% of 200,000 active
Target sequence (Q15139 whole entry, looked up): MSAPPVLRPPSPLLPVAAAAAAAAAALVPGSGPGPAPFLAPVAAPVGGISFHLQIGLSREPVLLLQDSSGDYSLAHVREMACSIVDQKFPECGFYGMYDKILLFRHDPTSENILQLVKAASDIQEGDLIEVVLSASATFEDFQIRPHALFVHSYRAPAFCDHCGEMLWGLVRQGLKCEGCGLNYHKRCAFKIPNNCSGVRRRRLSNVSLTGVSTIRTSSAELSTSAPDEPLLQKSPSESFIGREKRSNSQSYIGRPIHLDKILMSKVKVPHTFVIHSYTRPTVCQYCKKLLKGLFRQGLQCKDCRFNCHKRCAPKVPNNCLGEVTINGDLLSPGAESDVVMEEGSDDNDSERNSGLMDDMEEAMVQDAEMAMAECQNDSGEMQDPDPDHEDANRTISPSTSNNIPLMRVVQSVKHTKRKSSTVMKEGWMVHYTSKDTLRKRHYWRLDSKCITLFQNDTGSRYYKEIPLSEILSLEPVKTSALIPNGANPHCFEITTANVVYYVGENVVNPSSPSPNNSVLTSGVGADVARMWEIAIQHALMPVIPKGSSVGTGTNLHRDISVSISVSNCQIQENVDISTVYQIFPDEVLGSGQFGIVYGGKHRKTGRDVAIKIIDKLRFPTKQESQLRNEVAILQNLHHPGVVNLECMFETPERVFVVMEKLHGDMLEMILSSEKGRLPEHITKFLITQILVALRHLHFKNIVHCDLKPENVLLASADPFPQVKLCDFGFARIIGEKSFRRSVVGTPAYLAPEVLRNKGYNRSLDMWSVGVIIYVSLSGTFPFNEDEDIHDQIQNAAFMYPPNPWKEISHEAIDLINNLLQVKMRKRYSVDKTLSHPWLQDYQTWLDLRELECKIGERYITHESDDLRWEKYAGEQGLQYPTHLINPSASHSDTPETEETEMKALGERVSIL
A number is an active result; – = inactive; · = no result shown. Shown are actives, neighbours in structure and some others; about 12% of the full set was active somewhere. Rule as the data show it, unless noted: active = inhibition above about 50%; inactive = the rest.

SMILES | Lmaj promast | Rad51 HR inh | Wee1 degr inh | Arbovirus anti | CHOP inh | PKD1 inh
COc1ccc(OCc2nnc(SCC(=O)N(C)Cc3ccccc3)n2N)cc1 | – | – | – | – | – | –
O=C(COc1ccccc1)NC1CCCCC1 | – | – | – | – | – | –
N#Cc1c(-c2ccccc2)cc(-c2ccccc2)nc1SCc1nnc(-c2ccccc2)o1 | 60 | – | – | – | – | –
O=C(NCC(=O)N(c1cccnc1)C(C(=O)NC1CCCC1)c1cccs1)c1ccco1 (stereo unspecified) | – | · | – | – | – | –
COc1ccc(C(=O)C2CCCN(Cc3ccc(C#CCCO)cc3)C2)cc1F (stereo unspecified) | 50 | – | – | – | – | –
O=C(Nc1ccc([N+](=O)[O-])cc1)N1CCCCC1 | – | – | – | – | – | –
Cc1nc2cc(C(=O)N3CCc4ccccc43)ccc2n1-c1ccc(F)c(F)c1 | – | – | – | – | – | –
COc1ccc(N2CCN(C(=S)NCCc3ccccc3)CC2)cc1 | – | – | 9.4 | · | · | –
O=C(c1cc(-c2ccccc2)n[nH]1)N1CCc2c([nH]c3ccccc23)C1c1ccccn1 (stereo unspecified) | 86 | – | – | – | – | –
Clc1ccc(Cn2cccn2)cn1 | – | · | – | – | – | –
CCOC(=O)N1CCC(N2C(=O)c3ccccc3C2Nc2cc(C(=O)OC)cc(C(=O)OC)c2)CC1 (stereo unspecified) | 62 | – | – | – | – | –
CN(C)c1ccc(CN2CCCCCC2)cc1 | – | – | – | – | – | –
Cc1cccc(C)c1Nc1nnc(SCC(=O)Nc2cc(S(=O)(=O)N3CCCCC3)ccc2Cl)s1 | 50.2 | – | – | – | – | –
O=C(/C=C/c1ccc(Cl)cc1Cl)Nc1ccncc1 | 95 | – | – | – | – | –
CCOc1ccccc1OCCCOc1ccc(C)cc1Cl | – | – | – | – | – | –
CC(C)Oc1cccc(C(=O)Nc2ccc(Br)cc2F)c1 | – | – | 9.1 | – | – | –
Cc1ccc(N/N=C(\C#N)C(=N)N2CCOCC2)cc1 | 87 | – | – | – | – | –
CCOc1ccc(C(C(=O)NC2CCCCC2)N(C(=O)Cc2cccs2)c2ccc(-n3cnnn3)c(OC)c2)cc1 (stereo unspecified) | – | – | – | – | 84 | –
O=C(COC(=O)c1c2c(nc3ccccc13)/C(=C/c1ccco1)CC2)NC1CCCC1 | 89 | – | – | – | – | –
O=C(NCC1CCCO1)C1CCCN1C(=O)Nc1ccc(Cl)c(Cl)c1 (stereo unspecified) | – | – | – | – | – | –
CC1(C)Cc2nc3scc(NC(=O)c4ccccc4)c3cc2CO1 | · | – | – | · | – | ·
Cc1cc(N/N=C/c2ccc([N+](=O)[O-])o2)nc2ccccc12 | 83 | – | – | – | – | –
COC(=O)c1sccc1NC(=S)N1CCN(C)CC1 | – | – | – | – | – | –
CCN1CCc2c(OCC(=O)N3CCCCC3)cccc2C1=O | – | – | – | – | – | –
CC(C)CCc1noc(CN2CCN(c3ccc(Cl)cn3)CC2)n1 | – | – | – | – | – | –
SMILES | Lmaj promast | Rad51 HR inh | Wee1 degr inh | Arbovirus anti | CHOP inh | PKD1 inh
COc1ccc(CN2CC(=O)N(c3ccc(C)c(C)c3)C2=S)cc1OC | 51.9 | – | – | – | – | –
CC1=C(C(=O)OCCOC(C)C)C(c2cccnc2)C2=C(CCCC2=O)N1 (stereo unspecified) | – | – | – | – | – | –
O=C(NC1CCCC1)C1CCN(c2cnccn2)CC1 | – | – | – | – | – | –
CCc1n[nH]c(=S)n1/N=C/c1c(C)nn(-c2ccccc2)c1Cl | – | – | – | – | – | –
CCOC(=O)c1c(C)[nH]c(C)c1C(=O)COC(=O)c1cc2ccccc2cc1OC | 64 | – | – | – | – | –
CC1CCc2c(sc(NC(=O)c3ccccc3C(=O)O)c2C#N)C1 (stereo unspecified) | – | – | – | 59.1 | – | –
O=C(NCc1cn(-c2ccccc2)nc1-c1ccc(F)cc1)c1cccc([N+](=O)[O-])c1 | 81 | – | – | – | – | –
CCOC(=O)C1CCCN(CCC(=O)Nc2ccc(C)c(C)c2)C1 (stereo unspecified) | – | – | – | – | – | –
